Screening data deposited in PubChem by Broad Institute.
FN deposit inh: fibronectin deposition inhibition; AH1F fibroblasts, Alexa488-fibronectin deposition fluorescence, overnight; inhibition, % at 12.6 µM; AID 743247; 0.086% of 350,000 active;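 active means mean inhibition across replicates of 30% or more, regardless of how many single replicates reach that level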
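Material: AH1F fibroblasts assembling fluorescent fibronectin matrix; amount: 10000 AH1F cells/well; medium: DMEM, 2% serum; reagent: Alexa488-fibronectin, 24 nM final in well; dosing: single compound dose, delivered by pin transfer; incubation: 1 h adhesion, overnight exposure; detection: fluorescence after three HBSS washes, excitation 485 nm, emission 525 nm; measure: fibronectin deposition inhibition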
PDI inh: PDI (human) enzyme inhibition | PDI insulin aggregation turbidity, A650, 90 min | inhibition, % at 10 µM | 0.052% of 350,000 active | AID 588391;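 active means mean inhibition across replicates of 30% or more, whatever share of single replicates reach that level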
Target sequence (P07237 whole entry, looked up): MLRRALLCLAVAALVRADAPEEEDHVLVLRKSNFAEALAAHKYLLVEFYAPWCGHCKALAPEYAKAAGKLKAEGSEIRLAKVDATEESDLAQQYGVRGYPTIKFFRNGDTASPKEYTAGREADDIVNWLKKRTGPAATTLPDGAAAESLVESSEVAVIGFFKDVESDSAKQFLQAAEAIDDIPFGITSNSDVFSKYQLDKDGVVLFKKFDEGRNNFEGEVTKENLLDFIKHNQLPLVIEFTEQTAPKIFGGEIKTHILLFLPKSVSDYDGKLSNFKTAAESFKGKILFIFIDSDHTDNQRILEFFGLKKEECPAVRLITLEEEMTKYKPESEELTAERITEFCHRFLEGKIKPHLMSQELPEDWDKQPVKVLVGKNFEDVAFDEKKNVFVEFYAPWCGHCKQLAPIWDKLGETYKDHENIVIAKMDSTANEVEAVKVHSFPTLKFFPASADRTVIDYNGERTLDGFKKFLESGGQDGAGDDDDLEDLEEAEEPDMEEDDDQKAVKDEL
ARNT-TACC3 inh: disrupts binding between human ARNT and TACC3 | 0.66% of 390,000 active | Q9Y6A5 | inhibition, % at 9.99 µM | AlphaScreen His-ARNT PAS-B/GST-TACC3 binding, luminescence; TACC3 fragment carries E629A point mutation;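 active means mean inhibition of replicates at least 50% and at least half of replicates each reaching 50%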
MLL AF4-AF9 inh: blocks AF4 peptide binding to human AF9. AlphaScreen, biotin-AF4 peptide binding to FLAG-AF9. 0.47% of 350,000 active. inhibition, % at 10 µM;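 active means every replicate reaching a set inhibition limit, whatever the replicate mean, cut at about 25% in these data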
FGF22 binding: shifts melting point of recombinant human FGF22; Q9HCT0; recombinant FGF22 thermal shift, SYPRO orange fluorescence; percent of sucrose octasulfate shift, DMSO zero; activity (Tm shift, normalised), % at 9.99 µM; 1.5% of 340,000 active;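 active means mean Tm shift, scaled 0 neutral to 100 positive control, at about 1.3% or above, every replicate too, limit read from the data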
ERp5 inh: blocks human ERp5 reductase activity on insulin; Q15084; ERp5 insulin aggregation, absorbance 650 nm, 90 min; inhibition, % at 9.99 µM; 0.05% of 350,000 active; AID 651711;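 active means mean replicate inhibition above about 25%, with every replicate also reaching it, limit read from the data, passing the limit was not always enough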
A number is an active result; . = inactive; ? = inconclusive; / = no result shown. Only some compounds are listed: those with a hit (about 2.1% of all), similar ones and a draw of the others.

SMILES	FN deposit inh	PDI inh	ARNT-TACC3 inh	MLL AF4-AF9 inh	FGF22 binding	ERp5 inh
C[C@@H]1CCCCO[C@H](CN(C)Cc2ccccc2)[C@@H](C)CN([C@@H](C)CO)C(=O)c2cc(NC(=O)NC3CCCCC3)ccc2O1	/	/	.	.	.	.
CC(NCc1ccccc1O)c1ccccc1 (stereo not given)	.	.	.	.	43	.
O=C(C[C@@H]1CC[C@H](NC(=O)c2ccccc2)[C@@H](CO)O1)NCc1ccncn1	.	/	.	.	.	.
CCCCCCCCSc1nnc2[nH]c(=O)cc(N)n12	.	.	.	.	43	.
C=CCSc1nnc(-c2cc3c(-c4ccccc4)nn(C)c3s2)n1C	/	.	48.0	/	/	/
COc1ccccc1NC(=O)N[C@H]1CC[C@H](CCn2cc(-c3ccccc3)nn2)O[C@H]1CO	/	/	.	.	.	.
CC(C)NC(=O)N1[C@@H](CO)[C@@H](c2ccccc2)C12CN(C(=O)c1ccccn1)C2	.	/	/	.	/	.
CN(C)C(=O)[C@@H]1[C@@H](CO)[C@@H]2Cn3c(ccc(-c4ccccc4F)c3=O)[C@@H]2N1C(=O)c1cnccn1	/	/	.	.	.	.
COc1ccc(S(=O)(=O)N2CCOCC2)cc1NC(=O)COC(=O)c1ccc([N+](=O)[O-])s1	/	.	30.1	/	/	/
C[C@@H]1CN([C@H](C)CO)C(=O)c2cc(NC(=O)CCCCCC(=O)Nc3ccccc3N)ccc2O[C@H]1CN(C)C(=O)NC1CCCCC1	/	/	/	.	.	.
CCCn1nc(C(=O)N2CCN(c3ccccn3)CC2)c2ccccc2c1=O	.	.	/	.	44.1	.
COc1ccc2c3c(n(C)c2c1)[C@@H](CO)NCC31CN(Cc2ccc(-c3ccccn3)cc2)C1	.	/	/	45	/	.
Cc1nc2ccccn2c1C(=O)NN=C1CCCC1	.	.	20	.	.	.
COc1ccc(Cl)cc1Nc1nnc(-c2ccncc2)s1	.	.	.	.	.	.
O=C(COc1ccc(F)cc1Cl)Nc1nc(-c2ccccn2)cs1	.	.	48	.	.	.
O=C([C@@H]1[C@@H](CO)[C@@H]2Cn3c(ccc(C4=CCCC4)c3=O)[C@@H]2N1CC1CC1)N1CCCCC1	/	/	.	.	.	.
CC1C/C(=N/Nc2nc3ccccc3[nH]2)CC(C)(C)C1 (stereo not given)	.	.	/	.	43	.
COc1ccccc1NC(=S)N(Cc1ccc(C)cc1)Cc1ccccn1	.	.	.	.	.	.
O=C(NCCCN1CCCC1=O)C1CCN(S(=O)(=O)c2ccccc2)CC1	.	.	.	?	.	.
Cc1ccccc1C(=O)NC1CCN(CC(=O)Nc2ccc3c(c2)OCCO3)CC1	.	.	.	.	.	.
CCOC(=O)C1(Cc2ccccc2C)CCCN(C(=O)c2cc(CC)nn2C)C1 (stereo not given)	.	.	.	.	43.2	.
CCc1sc(C(=O)Nc2nc(-c3ccccn3)cs2)cc1C	/	.	63	/	/	/
CCOC(=O)N1CCC(N2CCCC(CO)(Cc3cccc(OC)c3)C2)CC1 (stereo not given)	.	.	/	.	43.3	.
Cc1cc(C)nc(SCCn2c(N3CCCCC3)nc3c2c(=O)n(C)c(=O)n3C)n1	.	.	.	/	/	/
Clc1ccccc1C=NNc1ccccn1	.	.	.	.	.	.
SMILES	FN deposit inh	PDI inh	ARNT-TACC3 inh	MLL AF4-AF9 inh	FGF22 binding	ERp5 inh
COc1ccc(COCC(O)CN2CCC(C(N)=O)CC2)cc1OC (stereo not given)	.	.	.	.	44	.
N#Cc1cccc(NC(=O)CSc2nnc(-c3n[nH]c4ccccc34)o2)c1	.	.	.	.	1.9	.
COc1ccc(NC(=S)NNC(=O)CNc2ccc(Cl)cc2)cc1	/	.	/	.	1.4	.
Cc1ccc2c(c1)c1c(n2CC(O)CNC(CO)(CO)CO)CCCC1 (stereo not given)	.	.	.	?	.	.
COc1cccc(C2=Nc3cccc4cccc(c34)N2)c1	.	.	.	32.9	.	.
CC(C)NC(=O)N(C)C[C@H]1OCCCC[C@H](C)Oc2ccc(NS(=O)(=O)c3ccc(F)cc3)cc2C(=O)N([C@H](C)CO)C[C@H]1C	.	/	.	.	.	.
CC(C)NC(=O)N(C)C[C@H]1Oc2ncc(C#CCC3CCCC3)cc2C(=O)N([C@H](C)CO)C[C@@H]1C	.	/	.	.	.	.
